Measurements taken from ChEMBL document CHEMBL1129963, “Sulfonimidamide analogs of oncolytic sulfonylureas” (J Med Chem, 1997).
Converted amounts (≈) assume the structure as drawn.

Columns and labels:
CCRF-CEM = test: In vitro cytotoxicity against CCRF-CEM cells; type: functional, cell-based; settings: Homo sapiens
Method in brief: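 CCRF-CEM cells were grown in culture for 72 h with compound. The value is the concentration that inhibited growth to 50% of control growth.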

Mus musculus [1] = test: In vivo antitumor activity against subaxillary implanted 6C3HED lymphosarcoma implanted in C3H mice at a dose of 300 mg/kg administered perorally daily for a period of 8 days.; type: functional; settings: 192 h, route oral
Method in brief: (§1)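 6C3HED lymphosarcoma was carried in C3H mice. Compound was dosed at the stated route and schedule for 8 days (daily, twice daily, or days 1, 3, 5, 7) and tumor growth inhibition was scored against controls. The table value is the lowest dose giving >80% inhibition, or the highest dose tested. Deaths per group were recorded.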

Mus musculus [2] = test: (§2) Metabolic breakdown to the o-sulfate of p-chloroaniline (2-amino-5-chlorophenyl sulfate) by giving 100 mg/kg oral doses of the compound; type: functional
Method in brief: (§3)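 Groups of two to four mice received single 100 mg/kg oral doses of each compound. Urine was pooled over 0-24 h, and the 2-amino-5-chlorophenyl sulfate excreted in 24 h per mouse was quantified as the marker of p-chloroaniline release.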

Mus musculus [3] = test: In vivo antitumor activity against subaxillary implanted 6C3HED lymphosarcoma implanted in C3H mice at a dose of 150 mg/kg administered perorally twice daily for a period of 8 days.; type: functional; settings: for inhibition in vivo at 150 mg/kg: Mus musculus, 6C3HED, po, 192 h; method in brief: as §1
Mus musculus [4] = test: In vivo antitumor activity of compound against subaxillary implanted 6C3HED lymphosarcoma implanted in C3H mice at a dose of 25 mg/kg administered perorally twice daily for a period of 8 days.; type: functional; settings: route oral
Method in brief: (§4)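 Oral dosing twice daily for 8 days in C3H mice bearing 6C3HED lymphosarcoma. Read-out is percent tumor growth inhibition relative to controls, with deaths per group also recorded. The full in vivo protocol is given in an earlier report.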

Mus musculus [5] = test: In vivo antitumor activity of compound against subaxillary implanted 6C3HED lymphosarcoma implanted in C3H mice at a dose of 150 mg/kg administered perorally twice daily for a period of 8 days; Toxic; type: functional, organism-based; set-up: dose 150 mg/kg; method in brief: as §1
Mus musculus [6] = test: In vivo antitumor activity of compound against subaxillary implanted 6C3HED lymphosarcoma implanted in C3H mice at a dose of 19 mg/kg administered perorally on days 1, 3, 5, 7; type: functional; settings: route oral; method in brief: as §1
Mus musculus [7] = test: In vivo antitumor activity against subaxillary implanted 6C3HED lymphosarcoma implanted in C3H mice at a dose of 300 mg/kg administered perorally twice daily for a period of 8 days.; type: functional; settings: 192 h, route oral; method in brief: as §1
Mus musculus [8] = test: In vivo antitumor activity of compound against subaxillary implanted 6C3HED lymphosarcoma implanted in C3H mice at a dose of 25 mg/kg administered perorally daily for a period of 8 days.; type: functional; settings: 192 h, route oral; method in brief: as §1
[9] = as §2; type: ADME, organism-based; set-up: dose 100 mg/kg, route oral; settings: in vivo; method in brief: as §3
Mus musculus [10] = test: In vivo antitumor activity of compound against subaxillary implanted 6C3HED lymphosarcoma implanted in C3H mice at a dose of 150 mg/kg administered perorally daily for a period of 8 days.; type: functional; settings: 192 h, route oral; method in brief: as §1
Mus musculus [11] = test: In vivo antitumor activity of compound against subaxillary implanted 6C3HED lymphosarcoma implanted in C3H mice at a dose of 150 mg/kg administered intraperitoneally daily for a period of 8 days.; type: functional; settings: ip, 192 h, route intraperitoneal; method in brief: as §1
Mus musculus [12] = test: In vivo antitumor activity of compound against subaxillary implanted 6C3HED lymphosarcoma implanted in C3H mice at a dose of 300 mg/kg administered intraperitoneally daily for a period of 8 days.; type: functional; settings: ip, 192 h, route intraperitoneal; method in brief: as §1
Mus musculus [13] = test: In vivo antitumor activity of compound against subaxillary implanted 6C3HED lymphosarcoma implanted in C3H mice at a dose of 50 mg/kg administered perorally twice daily for a period of 8 days.; type: functional; settings: 192 h, route oral; method in brief: as §1
[14] = % dose converted to 2-amino-5-chlorophenyl sulfate; type: ADME; method in brief: as §3
[15] = % dose converted to 4-(S-amino-N-{[(4-chlorophenyl)amino]carbonyl}sulfonimidoyl)benzoic acid (compound 41); type: ADME
Mus musculus [16] = test: (§5) In vivo antitumor activity of compound against subaxillary implanted 6C3HED lymphosarcoma implanted in C3H mice at a dose of 75 mg/kg administered perorally twice daily for a period of 8 days.; type: functional; settings: 192 h, route oral; method in brief: as §1
Mus musculus [17] = test: as §5; type: functional; settings: route oral; method in brief: as §4

Cc1ccc(NC(=O)N=[S+](N)([O-])c2ccc(C)cc2)cc1 (centres undefined)
IC50 (CCRF-CEM): > 20 µg/mL | inhibition in vivo at 300 mg/kg (Mus musculus [1]): 40%

O=C(Nc1ccc(Cl)cc1)NS(=O)(=O)c1ccc2c(c1)CCC2 [SULOFENUR]
Activity (Mus musculus [2]): 0.37 µM | inhibition in vivo at 150 mg/kg (Mus musculus [3]): 91%

N[S+]([O-])(=NC(=O)Nc1ccc(Cl)cc1)c1ccc(C(F)(F)F)cc1 (centres undefined)
IC50 (CCRF-CEM): 15.2 µg/mL (≈ 40.2 µM) | Lethality (Mus musculus [4]): 100% | inhibition (Mus musculus [5]): Toxic

Cc1cc([S+](N)([O-])=NC(=O)Nc2ccc(Cl)cc2)cc(C)c1C (centres undefined)
IC50 (CCRF-CEM): 12.7 µg/mL (≈ 36.1 µM) | inhibition in vivo at 19 mg/kg (Mus musculus [6]): 95%

CC(=O)N[S+]([O-])(=NC(=O)Nc1ccc(Cl)cc1)c1ccc(C)cc1 (centres undefined)
IC50 (CCRF-CEM): > 20 µg/mL | inhibition in vivo at 300 mg/kg (Mus musculus [7]): 84%

CN[S+]([O-])(=NC(=O)Nc1ccc(Cl)cc1)c1ccc(C)c(C)c1 (centres undefined)
IC50 (CCRF-CEM): 16.2 µg/mL (≈ 46 µM) | inhibition in vivo at 25 mg/kg (Mus musculus [8]): 98%

Cc1ccc([S+]([O-])(=NC(=O)Nc2ccc(Cl)cc2)NCCc2ccccc2)cc1 (centres undefined)
IC50 (CCRF-CEM): 5.3 µg/mL (≈ 12.4 µM) | inhibition in vivo at 300 mg/kg (Mus musculus [7]): 48%

CN[S+]([O-])(=NC(=O)Nc1ccc(Cl)cc1)c1ccc(C)cc1 (centres undefined)
Activity [9]: 1.2 µM | IC50 (CCRF-CEM): > 20 µg/mL | inhibition in vivo at 150 mg/kg (Mus musculus [10]): 93%

CCCCN(C(C)=O)[S+]([O-])(=NC(=O)N(C(C)=O)c1ccc(Cl)cc1)c1ccc(C)cc1 (centres undefined)
IC50 (CCRF-CEM): 2.9 µg/mL (≈ 6.25 µM) | inhibition in vivo at 300 mg/kg (Mus musculus [7]): 10%

Cc1ccc([S+]([O-])(=NC(=O)Nc2ccc(Cl)cc2)NCc2ccccc2)cc1 (centres undefined)
IC50 (CCRF-CEM): 8.7 µg/mL (≈ 21 µM) | inhibition in vivo at 300 mg/kg (Mus musculus [7]): 87%

Cc1ccc([S+](N)([O-])=NC(=O)Nc2ccc(F)cc2)cc1 (centres undefined)
IC50 (CCRF-CEM): > 20 µg/mL | inhibition in vivo at 300 mg/kg (Mus musculus [7]): 0%

Cc1ccc(S(=O)(=O)NC(=O)Nc2ccc(Cl)cc2)cc1 [LY-181984]
Activity (Mus musculus [2]): 1.02 µM | inhibition in vivo at 150 mg/kg (Mus musculus [3]): 93%

Cc1ccc([S+]([O-])(=NC(=O)Nc2ccc(Cl)cc2)Nc2ccccc2)cc1 (centres undefined)
IC50 (CCRF-CEM): 7 µg/mL (≈ 17.5 µM) | inhibition in vivo at 300 mg/kg (Mus musculus [1]): 5%

CCCCN(C(C)=O)[S+]([O-])(=NC(=O)Nc1ccc(Cl)cc1)c1ccc(C)cc1 (centres undefined)
IC50 (CCRF-CEM): 12.5 µg/mL (≈ 29.6 µM) | inhibition in vivo at 300 mg/kg (Mus musculus [7]): 53%

N[S+]([O-])(=NC(=O)Nc1ccc(Cl)cc1)c1ccc(C=O)cc1 (centres undefined)
IC50 (CCRF-CEM): 5.6 µg/mL (≈ 16.6 µM) | inhibition in vivo at 150 mg/kg (Mus musculus [11]): 80%

Cc1ccc([S+](N)([O-])=NC(=O)Nc2ccc(Cl)cc2)cc1 (stereo in doubt; 14)
Activity [9]: < 0.2 µM | IC50 (CCRF-CEM): > 20 µg/mL | inhibition in vivo at 300 mg/kg (Mus musculus [12]): 98% | inhibition in vivo at 300 mg/kg (Mus musculus [1]): 89% | inhibition in vivo at 50 mg/kg (Mus musculus [13]): 95% | inhibition in vivo at 150 mg/kg (Mus musculus [11]): 92%

CC(=O)N(C(=O)N=[S+]([O-])(c1ccc(C)cc1)N(C)C(C)=O)c1ccc(Cl)cc1 (centres undefined)
IC50 (CCRF-CEM): 5.6 µg/mL (≈ 13.3 µM) | inhibition in vivo at 150 mg/kg (Mus musculus [3]): 83%

N[S+]([O-])(=NC(=O)Nc1ccc(Cl)cc1)c1ccccc1 (centres undefined)
IC50 (CCRF-CEM): > 20 µg/mL | inhibition in vivo at 300 mg/kg (Mus musculus [7]): 0%

Cc1ccc([S+](N)([O-])=NC(=O)Nc2ccc(C(F)(F)F)cc2)cc1 (centres undefined)
IC50 (CCRF-CEM): > 20 µg/mL

Cc1cc([S+](N)([O-])=NC(=O)Nc2ccc(Cl)cc2)cc(C)c1Cl (centres undefined)
IC50 (CCRF-CEM): 6.2 µg/mL (≈ 16.7 µM) | inhibition in vivo at 300 mg/kg (Mus musculus [7]): 0%

CC(=O)N(C)[S+]([O-])(=NC(=O)Nc1ccc(Cl)cc1)c1ccc(C)cc1 (centres undefined)
IC50 (CCRF-CEM): 9.6 µg/mL (≈ 25.3 µM) | inhibition in vivo at 150 mg/kg (Mus musculus [3]): 98%

Cc1ccc([S+](N)([O-])=NC(=O)Nc2ccc(Cl)cc2)cc1 (single isomer, unassigned; (-))
Dose converted [14]: 4.7% | Dose converted [15]: 18% | Activity [9]: 0.58 µM | inhibition in vivo at 75 mg/kg (Mus musculus [16]): 100% | Lethality (Mus musculus [17]): 60% | Inhibition (Mus musculus [3]; route oral, 150 mg/kg): 100%

Cc1ccc([S+](N)([O-])=NC(=O)Nc2ccc(O)cc2)cc1 (centres undefined)
IC50 (CCRF-CEM): > 20 µg/mL | inhibition in vivo at 300 mg/kg (Mus musculus [12]): 11%

N[S+]([O-])(=NC(=O)Nc1ccc(Cl)cc1)c1ccc2c(c1)CCC2 (centres undefined)
Activity [9]: < 0.15 µM | IC50 (CCRF-CEM): > 20 µg/mL | inhibition in vivo at 150 mg/kg (Mus musculus [11]): 86%

Cc1ccc([S+]([O-])(=NC(=O)Nc2ccc(Cl)cc2)NC(C)C)cc1 (centres undefined)
IC50 (CCRF-CEM): 1.4 µg/mL (≈ 3.83 µM) | inhibition in vivo at 75 mg/kg (Mus musculus [16]): 86%

C=CCN[S+]([O-])(=NC(=O)Nc1ccc(Cl)cc1)c1ccc(C)cc1 (centres undefined)
IC50 (CCRF-CEM): 10 µg/mL (≈ 27.5 µM) | inhibition in vivo at 300 mg/kg (Mus musculus [7]): 45%

COC(=O)c1ccc([S+](N)([O-])=NC(=O)Nc2ccc(Cl)cc2)cc1 (centres undefined)
IC50 (CCRF-CEM): > 20 µg/mL | inhibition in vivo at 300 mg/kg (Mus musculus [7]): 0%
